Activity calls are given as the source filed them. No cut-off for these calls is given here.

By inhibition is commonly meant the percentage by which the read-out fell short of the control. As usually defined, the IC50 is the point on the concentration scale where inhibition reaches its midpoint.

Common to all, as to type: cell-based
For assay [1], the target named is T1, Neuronal acetylcholine receptor; alpha4/beta2 (Homo sapiens, UniProt P17787+P43681). Briefly: Agonist activity at human alpha4beta2 nAChR expressed in HEK293 cells assessed as increase in calcium influx at 100 uM measured for 78 secs by Fluo-4-AM dye based FLIPR assay. In short, it runs like this: (§1)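 Cells seeded 5 × 10^4/well 72 h before, 37 °C, 5% CO2; medium switched to HBSS (pH 7.4)/1% FBS 16–24 h before assay. Loaded 1 h at 37 °C with Fluo-4 plus 2.5 mM probenecid. Compound added alone on FLIPR, fluorescence (ex 488/em 510 nm) recorded 78 s; response normalized to maximal (±)-epibatidine response.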
T1 sequence (P17787 whole entry): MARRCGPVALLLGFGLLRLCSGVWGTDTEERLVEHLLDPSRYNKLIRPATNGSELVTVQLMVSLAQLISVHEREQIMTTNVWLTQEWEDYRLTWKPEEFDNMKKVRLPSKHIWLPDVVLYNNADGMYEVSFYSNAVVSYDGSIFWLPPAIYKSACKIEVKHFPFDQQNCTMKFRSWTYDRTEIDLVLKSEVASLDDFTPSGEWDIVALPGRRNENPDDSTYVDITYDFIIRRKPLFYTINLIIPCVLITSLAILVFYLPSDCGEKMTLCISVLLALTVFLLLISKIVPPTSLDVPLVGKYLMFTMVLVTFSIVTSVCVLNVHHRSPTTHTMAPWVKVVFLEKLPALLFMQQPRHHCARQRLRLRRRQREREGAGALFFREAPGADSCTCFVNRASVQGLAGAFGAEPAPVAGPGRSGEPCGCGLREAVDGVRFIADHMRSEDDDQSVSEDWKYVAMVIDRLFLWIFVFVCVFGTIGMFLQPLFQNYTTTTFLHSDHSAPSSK
T1 sequence (P43681 whole entry): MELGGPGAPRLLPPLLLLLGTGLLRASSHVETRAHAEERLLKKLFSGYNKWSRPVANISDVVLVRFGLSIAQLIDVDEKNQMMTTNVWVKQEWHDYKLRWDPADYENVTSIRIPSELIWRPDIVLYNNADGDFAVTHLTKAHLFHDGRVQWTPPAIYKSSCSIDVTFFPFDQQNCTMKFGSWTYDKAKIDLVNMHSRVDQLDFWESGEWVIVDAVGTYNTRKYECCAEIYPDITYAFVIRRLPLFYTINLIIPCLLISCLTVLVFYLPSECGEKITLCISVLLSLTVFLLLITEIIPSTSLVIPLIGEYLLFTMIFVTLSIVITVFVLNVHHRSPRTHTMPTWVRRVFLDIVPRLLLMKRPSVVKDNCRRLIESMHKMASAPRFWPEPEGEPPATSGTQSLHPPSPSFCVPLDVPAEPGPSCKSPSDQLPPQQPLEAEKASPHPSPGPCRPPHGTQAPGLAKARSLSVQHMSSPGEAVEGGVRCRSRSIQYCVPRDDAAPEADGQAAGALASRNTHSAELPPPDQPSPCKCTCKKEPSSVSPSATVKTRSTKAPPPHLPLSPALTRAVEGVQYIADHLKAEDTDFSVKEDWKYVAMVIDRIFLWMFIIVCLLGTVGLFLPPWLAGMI

Assay [2] has as its target T2, Neuronal acetylcholine receptor; alpha3/beta4 (Homo sapiens, UniProt P30926+P32297). Put plainly: Agonist activity at human alpha3beta4 nAChR expressed in HEK293 cells assessed as increase in calcium influx at 100 uM measured for 78 secs by Fluo-4-AM dye based FLIPR assay. Put shortly:
as §1

For assay [3], the target named is T3, Neuronal acetylcholine receptor subunit alpha-7 (Homo sapiens, UniProt P36544). Put plainly: Agonist activity at human alpha7 nAChR expressed in rat GH3 cells assessed as increase in calcium influx at 100 uM measured for 78 secs by Fluo-4-AM dye based FLIPR assay. In short, it runs like this:
as §1

For assay [4], the target named is T1, Neuronal acetylcholine receptor; alpha4/beta2. Put plainly: Antagonist activity at human alpha4beta2 nAChR expressed in HEK293 cells assessed as inhibition of (+/-)-epibatidine-induced calcium influx at 1 uM preincubated for 5 mins followed by (+/-)-epibatidine addition measured for 78 secs by Fluo-4-AM dye based FLIPR assay. In short, it runs like this:
(§2)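 Fluo-4-loaded cells (1 h, 37 °C, 2.5 mM probenecid) washed twice in HBSS/1% FBS, then preincubated 5 min with test ligand at various concentrations. 0.1 μM (±)-epibatidine added on FLIPR after 5-reading baseline; fluorescence (ex 488/em 510 nm) recorded 78 s. Response normalized to maximal epibatidine response; IC50 and nH from nonlinear least-squares curve fits; SD, n = 3.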

Assay [5] has as its target T2, Neuronal acetylcholine receptor; alpha3/beta4. Briefly: Antagonist activity at human alpha3beta4 nAChR expressed in HEK293 cells assessed as inhibition of (+/-)-epibatidine-induced calcium influx preincubated for 5 mins followed by (+/-)-epibatidine addition measured for 78 secs by Fluo-4-AM dye based FLIPR assay. Put shortly:
as §2

Assay [6] concerns the target T3, Neuronal acetylcholine receptor subunit alpha-7. Put plainly: Antagonist activity at human alpha7 nAChR expressed in HEK293 cells assessed as inhibition of (+/-)-epibatidine-induced calcium influx preincubated for 5 mins followed by (+/-)-epibatidine addition measured for 78 secs by Fluo-4-AM dye based FLIPR assay. The note with it: in the assay text read “GH3” for “HEK293”. In short, it runs like this: as §2

Assay [7] deals with T1, Neuronal acetylcholine receptor; alpha4/beta2. Put plainly: Antagonist activity at human alpha4beta2 nAChR expressed in HEK293 cells assessed as inhibition of (+/-)-epibatidine-induced calcium influx preincubated for 5 mins followed by (+/-)-epibatidine addition measured for 78 secs by Fluo-4-AM dye based FLIPR assay. Put shortly:
as §2

Assay [8] shares this target. Briefly: Antagonist activity at human alpha4beta2 nAChR expressed in HEK293 cells assessed as inhibition of (+/-)-epibatidine-induced calcium influx up to 100 uM preincubated for 5 mins followed by (+/-)-epibatidine addition measured for 78 secs by Fluo-4-AM dye based FLIPR assay. In short, it runs like this:
as §2

The target is the same in assay [9]. Put plainly: Non-competitive inhibition of human alpha4beta2 nAChR expressed in HEK293 cells assessed as inhibition of (+/-)-epibatidine-induced calcium influx preincubated for 5 mins followed by (+/-)-epibatidine addition measured for 78 secs by Fluo-4-AM dye based FLIPR assay. In short, it runs like this: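 (±)-Epibatidine concentration–response curves measured on hα4β2 HEK293 cells without drimane or after 5 min preincubation with 0.3, 1.0 and 3.0 μM; Fluo-4 Ca2+ fluorescence on FLIPR, 78 s recording; n = 3.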

For assay [10] the target is unchanged. Put plainly: Antagonist activity at human alpha4beta2 nAChR expressed in HEK293 cells assessed as inhibition of (+/-)-epibatidine-induced calcium influx at 10 to 100 uM preincubated for 5 mins followed by (+/-)-epibatidine addition measured for 78 secs by Fluo-4-AM dye based FLIPR assay relative to control. Put shortly:
as §2

T3 sequence (P36544 whole entry): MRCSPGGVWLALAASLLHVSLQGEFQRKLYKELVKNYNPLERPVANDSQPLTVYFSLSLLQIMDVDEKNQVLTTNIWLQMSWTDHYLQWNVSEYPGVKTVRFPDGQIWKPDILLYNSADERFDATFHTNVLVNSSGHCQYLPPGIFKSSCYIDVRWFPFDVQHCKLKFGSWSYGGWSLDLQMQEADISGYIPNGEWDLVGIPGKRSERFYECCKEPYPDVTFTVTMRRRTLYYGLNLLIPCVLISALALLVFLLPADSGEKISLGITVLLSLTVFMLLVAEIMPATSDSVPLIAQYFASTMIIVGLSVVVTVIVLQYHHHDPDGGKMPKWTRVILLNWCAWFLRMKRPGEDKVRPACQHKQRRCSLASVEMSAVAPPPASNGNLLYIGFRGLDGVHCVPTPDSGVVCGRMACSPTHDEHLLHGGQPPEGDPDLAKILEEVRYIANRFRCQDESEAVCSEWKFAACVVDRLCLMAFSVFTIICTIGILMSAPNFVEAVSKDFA
T2 sequence (P30926 whole entry): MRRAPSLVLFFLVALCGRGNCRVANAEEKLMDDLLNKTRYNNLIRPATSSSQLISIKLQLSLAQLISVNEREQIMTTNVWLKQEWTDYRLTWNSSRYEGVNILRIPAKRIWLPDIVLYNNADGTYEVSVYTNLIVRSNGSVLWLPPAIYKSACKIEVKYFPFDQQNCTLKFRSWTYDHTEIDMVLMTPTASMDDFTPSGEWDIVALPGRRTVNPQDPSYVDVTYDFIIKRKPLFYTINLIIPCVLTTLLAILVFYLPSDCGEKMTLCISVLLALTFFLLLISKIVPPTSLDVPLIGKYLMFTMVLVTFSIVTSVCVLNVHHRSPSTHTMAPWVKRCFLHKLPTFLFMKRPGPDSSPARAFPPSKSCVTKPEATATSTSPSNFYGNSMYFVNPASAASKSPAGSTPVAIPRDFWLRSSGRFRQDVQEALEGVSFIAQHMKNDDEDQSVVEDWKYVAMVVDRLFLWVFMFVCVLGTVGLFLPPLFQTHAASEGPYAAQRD
T2 sequence (P32297 whole entry): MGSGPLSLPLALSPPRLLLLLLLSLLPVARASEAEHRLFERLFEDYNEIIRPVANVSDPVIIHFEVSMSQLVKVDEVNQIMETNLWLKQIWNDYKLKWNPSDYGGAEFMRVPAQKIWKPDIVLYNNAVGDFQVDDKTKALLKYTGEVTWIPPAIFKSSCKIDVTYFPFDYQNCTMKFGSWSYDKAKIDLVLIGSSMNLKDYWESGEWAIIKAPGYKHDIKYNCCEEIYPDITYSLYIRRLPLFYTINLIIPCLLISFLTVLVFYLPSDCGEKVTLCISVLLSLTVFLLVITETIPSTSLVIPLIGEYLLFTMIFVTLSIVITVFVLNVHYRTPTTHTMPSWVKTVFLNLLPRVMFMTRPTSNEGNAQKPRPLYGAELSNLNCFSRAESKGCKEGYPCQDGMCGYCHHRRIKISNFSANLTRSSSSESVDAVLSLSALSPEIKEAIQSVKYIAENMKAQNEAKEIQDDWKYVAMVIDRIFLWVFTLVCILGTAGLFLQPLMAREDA

For the compound `Clc1ccc(C2C[C@@H]3CCC2N3)cn1` (stereo partly drawn), the outcome in [1], in [2] and in assay [3] was inactive. Moreover, the inhibition result in assay [4] is “Active”.
Regarding `CC1(C)CCC[C@]2(C)[C@H]3COC(=O)C3=CC[C@@H]12` [CINNAMOLIDE], the IC50 in [5] amounted to 2.62 µM; in assay [6], 4.64 µM; in assay [7] (read-out: IC50) it was 1.57 µM. The outcome in assay [1], in assay [2] and in assay [3] was inactive. Further, in assay [4], the inhibition entry is “Active”.
For the compound `CC1(C)CCC[C@]2(C)[C@@H]3C(=CC[C@@H]12)C(=O)O[C@H]3O` [DENDOCARBIN A], the inhibition entry in assay [8] was “inactive”. Moreover, the IC50 in [5] is greater than 100 µM; in [6], greater than 100 µM; in assay [7] (hek293), “Not Active”. For the same compound, the outcome in assay [1], in assay [2] and in [3] was inactive.
As to `CC1(C)CCC[C@]2(C)[C@H]3C(=O)OCC3=CC[C@@H]12` [DRIMENIN], in [9], the inhibition entry is “Active”. Further, the IC50 in assay [5] is 1.78 µM; in assay [6], 13.8 µM; in assay [7] (read-out: IC50), 0.97 µM. Also, the inhibition in assay [10] turned out to be 100%. In addition, the result in [1], in assay [2] and in assay [3] was inactive.
For `CC1(C)CCC[C@]2(C)[C@@H](C=O)C(C=O)=CC[C@@H]12` [POLYGODIAL], the IC50 in assay [5] is 48.2 µM; in assay [6], greater than 100 µM; in assay [7] (read-out: IC50), 62.5 µM. The result in assay [1], in assay [2] and in [3] was inactive. The inhibition result in [4] is “Active”.
